The values that follow come from ChEMBL document CHEMBL1133010, “Structure-function studies of polymyxin B nonapeptide: implications to sensitization of gram-negative bacteria” (J Med Chem, 2000).

As usually defined, the IC50 is the concentration needed to halve the response being measured. A low value points to greater potency.

Holding throughout (format): functional
The test system of experiment [1] is Escherichia coli. Briefly: Inhibitory concentration required to displace dansyl-PMBN (0.55 uM) from maximal specific binding to Escherichia coli LPS. The settings on record: Escherichia coli. The procedure, abridged:
(§1)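 Fluorescence displacement assay. E. coli LPS (3 µg/mL, ~2 × 10^-7 M) in 5 mM HEPES pH 7.2 was pre-equilibrated with dansyl-PMBN (0.55 µM). Peptide was added stepwise at 5-min intervals from 1 × 10^-5 to 1 × 10^-3 M stocks. Fluorescence read at excitation 340 nm and emission 485 nm after each addition. Percent inhibition was plotted against concentration to give maximal and 50% displacement. 2-3 repeats.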

Experiment [2] relates to Klebsiella pneumoniae. Briefly: Relative sensitizing activity against Klebsiella pneumoniae was determined as a percent of pPMBN (50 ug/mL) as a control. The essentials: (§2)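 Clinical isolates at 1 × 10^5 CFU per well, in ISB with a 2-fold serial dilution (1000-0.5 µg/mL) of novobiocin. Peptide added at 50 µg/mL final. Incubated 20 h at 37 °C and read by visible growth. Sensitizing activity is the fold drop in novobiocin MIC with versus without peptide, expressed as percent of that given by 50 µg/mL pPMBN.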

Experiment [3] deals with Escherichia coli. Briefly: Relative sensitizing activity against Escherichia coli was determined as a percent of pPMBN (50 ug/mL) as a control. The procedure, abridged: as §2
Experiment [4] relates to Escherichia coli. Briefly: Maximal displacement of dansyl-PMBN from Escherichia coli LPS. The procedure, abridged:
as §1

As to `CC(C)C[C@@H]1NC(=O)[C@@H](Cc2ccccc2)NC(=O)[C@H](CCN=C(N)N)NC(=O)[C@@H](NC(=O)[C@H](CCN=C(N)N)NC(=O)[C@@H](N)[C@@H](C)O)CCNC(=O)[C@H]([C@@H](C)O)NC(=O)[C@H](CCN=C(N)N)NC(=O)[C@H](CCN=C(N)N)NC1=O` [listing 1 of 2 here], the concentration for half-maximal inhibition (IC50) in experiment [1] is 3.8 µM.
Same read-out and setting: the result for `CC(C)C[C@@H]1NC(=O)[C@@H](Cc2ccccc2)NC(=O)[C@H](CCCCN)NC(=O)[C@@H](NC(=O)[C@H](CCCCN)NC(=O)[C@@H](N)[C@@H](C)O)CCNC(=O)[C@H]([C@@H](C)O)NC(=O)[C@H](CCN)NC(=O)[C@H](CCN)NC1=O` [listing 1 of 2 here] reads 14 µM.
In the case of `CC(C)C[C@@H]1NC(=O)[C@@H](Cc2ccccc2)NC(=O)[C@H](CCCCN)NC(=O)[C@@H](NC(=O)[C@H](CCCCN)NC(=O)[C@@H](N)[C@@H](C)O)CCNC(=O)[C@H]([C@@H](C)O)NC(=O)[C@H](CCCCN)NC(=O)[C@H](CCCCN)NC1=O`, the Activity in experiment [2] is 3%; in experiment [3], 5%.
`CC(C)C[C@H]1NC(=O)[C@@H](Cc2ccccc2)NC(=O)[C@@H](CN)NC(=O)[C@H](NC(=O)[C@H](CN)NC(=O)[C@@H](N)[C@@H](C)O)CNC(=O)[C@H]([C@@H](C)O)NC(=O)[C@@H](CN)NC(=O)[C@H](CN)NC1=O` displayed an Imax in experiment [4] of 64%.
The same measure, in the same setting: the result for `CC(C)C[C@H]1NC(=O)[C@@H](Cc2ccccc2)NC(=O)[C@@H](CCCCN)NC(=O)[C@H](NC(=O)[C@H](CCCCN)NC(=O)[C@@H](N)[C@@H](C)O)CCNC(=O)[C@H]([C@@H](C)O)NC(=O)[C@@H](CCN)NC(=O)[C@H](CCN)NC1=O` reads 64%.
The compound `CC(C)C[C@@H]1NC(=O)[C@@H](Cc2ccccc2)NC(=O)[C@H](CCCN)NC(=O)[C@@H](NC(=O)[C@H](CCCN)NC(=O)[C@@H](N)[C@@H](C)O)CCCNC(=O)[C@H]([C@@H](C)O)NC(=O)[C@H](CCCN)NC(=O)[C@H](CCCN)NC1=O` [listing 1 of 2 here] gave a concentration for half-maximal inhibition (IC50) in experiment [1] of 25 µM.
The same measure, in the same setting: the result for `CC(C)C[C@@H]1NC(=O)[C@@H](Cc2ccccc2)NC(=O)[C@H](CCN)NC(=O)[C@@H](NC(=O)[C@H](CCN)NC(=O)[C@@H](N)[C@@H](C)O)CCNC(=O)[C@H]([C@@H](C)O)NC(=O)[C@H](CCCCN)NC(=O)[C@H](CCCCN)NC1=O` [listing 1 of 2 here] reads 12 µM.
In experiment [4], `CC(C)C[C@H]1NC(=O)[C@@H](Cc2ccccc2)NC(=O)[C@@H](CCN)NC(=O)[C@H](CCN)NC(=O)[C@@H](NC(=O)[C@@H](N)[C@@H](C)O)CCNC(=O)[C@H]([C@@H](C)O)NC(=O)[C@@H](CCN)NC(=O)[C@H](CCN)NC1=O` yielded an Imax of 60%.
With `CC(C)C[C@@H]1NC(=O)[C@@H](Cc2ccccc2)NC(=O)[C@H](CCN)NC(=O)[C@@H](NC(=O)[C@H](CCN)NC(=O)[C@@H](N)[C@@H](C)O)CCCCNC(=O)[C@H]([C@@H](C)O)NC(=O)[C@H](CCN)NC(=O)[C@H](CCN)NC1=O`, the Activity in experiment [2] was 18%; in experiment [3], 17%.
Compound `CC(C)C[C@H]1NC(=O)[C@@H](Cc2ccccc2)NC(=O)[C@@H](CCN)NC(=O)[C@H](NC(=O)[C@H](CCN)NC(=O)[C@@H](N)[C@@H](C)O)CCCCNC(=O)[C@H]([C@@H](C)O)NC(=O)[C@@H](CCN)NC(=O)[C@H](CCN)NC1=O` had an Imax in experiment [4] of 60%.
For `CC(C)C[C@@H]1NC(=O)[C@@H](Cc2ccccc2)NC(=O)[C@H](CCN)NC(=O)[C@@H](NC(=O)[C@H](CCN)NC(=O)[C@@H](N)[C@@H](C)O)CCNC(=O)[C@H]([C@@H](C)O)NC(=O)[C@H](CCN)NC(=O)[C@H](CCN)NC1=O` (stereo in doubt; form 2), the figures for the Activity in experiment [2] and in experiment [3] were 93% and 96%, respectively.
Taken in the same sequence, the figures for `CC(C)C[C@@H]1NC(=O)[C@@H](Cc2ccccc2)NC(=O)[C@H](CN)NC(=O)[C@@H](NC(=O)[C@H](CN)NC(=O)[C@@H](N)[C@@H](C)O)CNC(=O)[C@H]([C@@H](C)O)NC(=O)[C@H](CN)NC(=O)[C@H](CN)NC1=O` were 5% and 11%.
Consider `CC(C)C[C@H]1NC(=O)[C@@H](Cc2ccccc2)NC(=O)[C@@H](CCN)NC(=O)[C@H](NC(=O)[C@H](CCN)NC(=O)[C@@H](N)[C@@H](C)O)CCNC(=O)[C@H]([C@@H](C)O)NC(=O)[C@@H](CCCCN)NC(=O)[C@H](CCCCN)NC1=O`, for which the Imax in experiment [4] turned out to be 62%.
For the compound `CC(C)C[C@@H]1NC(=O)[C@@H](Cc2ccccc2)NC(=O)[C@H](CCCCN)NC(=O)[C@@H](NC(=O)[C@H](CCCCN)NC(=O)[C@@H](N)[C@@H](C)O)CCNC(=O)[C@H]([C@@H](C)O)NC(=O)[C@H](CCN)NC(=O)[C@H](CCN)NC1=O` [listing 2 of 2 here], the Activity in experiment [2] is listed as 13%; in experiment [3], 9%.
Taken in the same sequence, the figures for `CC(C)C[C@@H]1NC(=O)[C@@H](Cc2ccccc2)NC(=O)[C@H](CCCCN)NC(=O)[C@@H](NC(=O)[C@H](CCCCN)NC(=O)[C@@H](N)[C@@H](C)O)CCCCNC(=O)[C@H]([C@@H](C)O)NC(=O)[C@H](CCCCN)NC(=O)[C@H](CCCCN)NC1=O` were 3% and 4%.
Taken in the same sequence, the figures for `CC(C)C[C@@H]1NC(=O)[C@@H](Cc2ccccc2)NC(=O)[C@H](CCN)NC(=O)[C@H](CCN)NC(=O)[C@@H](NC(=O)[C@@H](N)[C@@H](C)O)CCNC(=O)[C@H]([C@@H](C)O)NC(=O)[C@H](CCN)NC(=O)[C@H](CCN)NC1=O` were 5% and 7%.
The compound `CC(C)C[C@H]1NC(=O)[C@@H](Cc2ccccc2)NC(=O)[C@@H](CCCCN)NC(=O)[C@H](NC(=O)[C@H](CCCCN)NC(=O)[C@@H](N)[C@@H](C)O)CCCCNC(=O)[C@H]([C@@H](C)O)NC(=O)[C@@H](CCCCN)NC(=O)[C@H](CCCCN)NC1=O` showed an Imax in experiment [4] of 60%.
The same measure, in the same setting: the result for POLYMYXIN B reads 100%.
On to `CC(C)C[C@@H]1NC(=O)[C@H](Cc2ccccc2)NC(=O)[C@H](CCN)NC(=O)[C@@H](NC(=O)[C@H](CCN)NC(=O)[C@@H](N)[C@@H](C)O)CCNC(=O)[C@H]([C@@H](C)O)NC(=O)[C@H](CCN)NC(=O)[C@H](CCN)NC1=O`, for which the values for the Activity in experiment [2] and in experiment [3] were 9% and 5%, respectively.
Compound `CC(C)C[C@H]1NC(=O)[C@@H](Cc2ccccc2)NC(=O)[C@@H](CCCN)NC(=O)[C@H](NC(=O)[C@H](CCCN)NC(=O)[C@@H](N)[C@@H](C)O)CCCNC(=O)[C@H]([C@@H](C)O)NC(=O)[C@@H](CCCN)NC(=O)[C@H](CCCN)NC1=O` had an Imax in experiment [4] of 62%.
Same read-out and setting: the result for `CC(C)C[C@H]1NC(=O)[C@@H](Cc2ccccc2)NC(=O)[C@@H](CCCCN)NC(=O)[C@H](NC(=O)[C@H](CCCCN)NC(=O)[C@@H](N)[C@@H](C)O)CCNC(=O)[C@H]([C@@H](C)O)NC(=O)[C@@H](CCCCN)NC(=O)[C@H](CCCCN)NC1=O` reads 45%; that for `CC(C)C[C@H]1NC(=O)[C@@H](Cc2ccccc2)NC(=O)[C@@H](CCN)NC(=O)[C@H](NC(=O)[C@H](CCN)NC(=O)[C@@H](N)[C@@H](C)O)CCNC(=O)[C@H]([C@@H](C)O)NC(=O)[C@@H](CCN)NC(=O)[C@H](CCN)NC1=O` (stereo in doubt; form 1), 80%.
`CC(C)C[C@@H]1NC(=O)[C@@H](Cc2ccccc2)NC(=O)[C@H](CCN=C(N)N)NC(=O)[C@@H](NC(=O)[C@H](CCN=C(N)N)NC(=O)[C@@H](N)[C@@H](C)O)CCNC(=O)[C@H]([C@@H](C)O)NC(=O)[C@H](CCN=C(N)N)NC(=O)[C@H](CCN=C(N)N)NC1=O` [listing 2 of 2 here]: the Activity in experiment [2] and in experiment [3] was 25% in each case.
Consider `CC(C)C[C@H]1NC(=O)[C@@H](Cc2ccccc2)NC(=O)[C@@H](NC(=O)[C@H](CCN)NC(=O)[C@H](CCN)NC(=O)[C@@H](N)[C@@H](C)O)CCNC(=O)[C@H]([C@@H](C)O)NC(=O)[C@@H](CCN)NC(=O)[C@H](CCN)NC1=O`, for which the Imax in experiment [4] worked out at 45%.
Take `CC(C)C[C@@H]1NC(=O)[C@@H](Cc2ccccc2)NC(=O)[C@H](CCCN)NC(=O)[C@@H](NC(=O)[C@H](CCCN)NC(=O)[C@@H](N)[C@@H](C)O)CCCNC(=O)[C@H]([C@@H](C)O)NC(=O)[C@H](CCCN)NC(=O)[C@H](CCCN)NC1=O` [listing 2 of 2 here]: the values for the Activity in experiment [2] and in experiment [3] were 6% and 2%, respectively.
Turning to `CC(C)C[C@@H]1NC(=O)[C@@H](Cc2ccccc2)NC(=O)[C@H](CCN)NC(=O)[C@@H](NC(=O)[C@H](CCN)NC(=O)[C@@H](N)[C@@H](C)O)CCNC(=O)[C@H]([C@@H](C)O)NC(=O)[C@H](CCCCN)NC(=O)[C@H](CCCCN)NC1=O` [listing 2 of 2 here], the values for the Activity in experiment [2] and in experiment [3] were 26% and 40%, respectively.
In experiment [4], `CC(C)C[C@H]1NC(=O)[C@@H](Cc2ccccc2)NC(=O)[C@@H](CCN)NC(=O)[C@H](NC(=O)[C@H](CCN)NC(=O)[C@@H](N)[C@@H](C)O)CCNC(=O)[C@H]([C@@H](C)O)NC(=O)[C@@H](CCN)NC(=O)[C@H](CCN)NC1=O` (stereo in doubt; form 2) yielded an Imax of 80%.
Take `CC(C)C[C@H]1NC(=O)[C@H](Cc2ccccc2)NC(=O)[C@@H](CCN=C(N)N)NC(=O)[C@H](NC(=O)[C@H](CCN=C(N)N)NC(=O)[C@@H](N)[C@@H](C)O)CCNC(=O)[C@H]([C@@H](C)O)NC(=O)[C@@H](CCN=C(N)N)NC(=O)[C@H](CCN=C(N)N)NC1=O`: the Imax in experiment [4] came to 80%.
In the case of `CC(C)C[C@@H]1NC(=O)[C@@H](Cc2ccccc2)NC(=O)[C@@H](NC(=O)[C@H](CCN)NC(=O)[C@H](CCN)NC(=O)[C@@H](N)[C@@H](C)O)CCNC(=O)[C@H]([C@@H](C)O)NC(=O)[C@H](CCN)NC(=O)[C@H](CCN)NC1=O`, the Activity in experiment [2] is 5%; in experiment [3], 4%.
In turn, `CC(C)C[C@H]1NC(=O)[C@H](Cc2ccccc2)NC(=O)[C@@H](CCN)NC(=O)[C@H](NC(=O)[C@H](CCN)NC(=O)[C@@H](N)[C@@H](C)O)CCNC(=O)[C@H]([C@@H](C)O)NC(=O)[C@@H](CCN)NC(=O)[C@H](CCN)NC1=O` registered an Imax in experiment [4] of 64%.
